Data: ChEMBL document CHEMBL1125281, “Identification and synthesis of a receptor binding site of human anaphylatoxin C5a” (J Med Chem, 1991)
Where a SMILES comes first, the peptide text is derived from it. Bridges are numbered along the chain shown (N, C = ends). The star is where a group is joined. Acm = CC(=O)NC*

Key:
[1] = molecular target: T1, C5a anaphylatoxin chemotactic receptor 1 (Homo sapiens, UniProt P21730); assay: Inhibition of [125I]C5a binding to anaphylatoxin chemotactic receptor of PMNL cells; assay type: cell-based
T1 sequence (P21730 whole entry): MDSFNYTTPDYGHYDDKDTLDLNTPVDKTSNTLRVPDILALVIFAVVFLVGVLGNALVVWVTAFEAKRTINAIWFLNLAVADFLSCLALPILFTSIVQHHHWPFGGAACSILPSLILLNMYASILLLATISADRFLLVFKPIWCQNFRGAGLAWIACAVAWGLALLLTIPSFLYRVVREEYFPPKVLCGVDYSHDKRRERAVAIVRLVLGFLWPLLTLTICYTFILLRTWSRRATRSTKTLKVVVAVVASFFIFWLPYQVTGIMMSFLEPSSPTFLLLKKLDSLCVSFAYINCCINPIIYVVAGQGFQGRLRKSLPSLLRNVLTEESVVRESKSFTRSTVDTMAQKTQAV
In short: (§1)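 Intact human PMNL isolated from peripheral blood by one-step density centrifugation. Cells incubated 20 min at 23 °C with [125I]C5a (1 × 10⁻⁹ M), test peptide and protease inhibitors. Cells separated from free ligand by centrifugation through silicone oil at 10000g; pellet γ counts read.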

[2] = molecular target: T1, C5a anaphylatoxin chemotactic receptor 1; assay: Inhibition of [125I]-C5a anaphylatoxin chemotactic receptor binding to PMNL membranes.
[3] = molecular target: T1, C5a anaphylatoxin chemotactic receptor 1; assay: Inhibition of [125I]C5a binding to anaphylatoxin chemotactic receptor of PMNL membranes
[4] = molecular target: T1, C5a anaphylatoxin chemotactic receptor 1; assay: Inhibition of [125I]C5a binding to C5a anaphylatoxin chemotactic receptor in PMNL intact cells; inactive; assay type: cell-based; in short: as §1
[5] = molecular target: T1, C5a anaphylatoxin chemotactic receptor 1; assay: Inhibition of [125I]C5a binding to C5a anaphylatoxin chemotactic receptor in PMNL membranes; assay type: cell membranes

| SMILES | Ki [1] | Ki [3] | further results |
| --- | --- | --- | --- |
| CC[C@H](C)[C@H](NC(=O)[C@H](CC(N)=O)NC(=O)[C@H](C)NC(=O)[C@H](CCCN=C(N)N)NC(=O)[C@H](CC(C)C)NC(=O)[C@H](CCC(N)=O)NC(=O)[C@H](CO)NC(=O)[C@H](C)NC(=O)[C@@H](NC(=O)[C@@H](NC(=O)[C@H](CCSC)NC(C)=O)C(C)C)C(C)C)C(=O)N[C@@H](CO)C(=O)N[C@@H](Cc1c[nH]cn1)C(=O)N[C@@H](CCCCN)C(=O)N[C@@H](CC(=O)O)C(=O)N[C@@H](CCSC)C(=O)N[C@@H](CCC(N)=O)C(=O)N[C@@H](CC(C)C)C(=O)NCC(=O)N[C@@H](CCCN=C(N)N)C(=O)O (Ac-MVVASQLRANISHKDMQLGR-OH) | Not Active |  |  |
| CC[C@H](C)[C@H](NC(=O)[C@H](CC(N)=O)NC(=O)[C@H](C)NC(=O)[C@H](CCCN=C(N)N)NC(=O)[C@H](CC(C)C)NC(=O)[C@H](CCC(N)=O)NC(=O)[C@@H](N)CO)C(=O)N[C@@H](CO)C(=O)N[C@@H](Cc1c[nH]cn1)C(=O)N[C@@H](CCCCN)C(=O)N[C@@H](CC(=O)O)C(=O)N[C@@H](CCSC)C(=O)N[C@@H](CCC(N)=O)C(=O)N[C@@H](CC(C)C)C(=O)NCC(=O)N[C@@H](CCCN=C(N)N)C(=O)O (H-SQLRANISHKDMQLGR-OH) | Not Active |  |  |
| CC[C@H](C)[C@H](NC(=O)[C@H](CC(N)=O)NC(=O)[C@H](C)NC(=O)[C@H](CCCNC(=N)N)NC(=O)[C@H](CC(C)C)NC(=O)[C@H](CCC(N)=O)NC(=O)[C@H](CO)NC(=O)[C@H](C)NC(=O)[C@@H](NC(=O)[C@@H](NC(=O)[C@H](CCSC)NC(=O)[C@H](CCSC)NC(=O)[C@H](CCC(=O)O)NC(=O)[C@@H](NC(=O)[C@@H](N)Cc1ccccc1)[C@@H](C)O)C(C)C)C(C)C)C(=O)N[C@@H](CO)C(=O)N[C@@H](Cc1cnc[nH]1)C(=O)N[C@@H](CCCCN)C(=O)N[C@@H](CC(=O)O)C(=O)N[C@@H](CCSC)C(=O)N[C@@H](CCC(N)=O)C(=O)N[C@@H](CC(C)C)C(=O)NCC(=O)N[C@@H](CCCNC(=N)N)C(=O)O (H-FTEMMVVASQLRANISHKDMQLGR-OH) |  |  | Ki [2]: 100 µM |
| CC(=O)N[C@@H](C)C(=O)N[C@@H](C)C(=O)N[C@@H](CCCCN)C(=O)N[C@@H](Cc1ccc(O)cc1)C(=O)N[C@@H](CCCCN)C(=O)N[C@@H](Cc1c[nH]cn1)C(=O)N[C@@H](CO)C(=O)N[C@H](C(=O)N[C@H](C(=O)N[C@@H](CCCCN)C(=O)N[C@@H](CCCCN)C(=O)O)C(C)C)C(C)C (Ac-AAKYKHSVVKK-OH) | Not Active | Not Active |  |
| CC[C@H](C)[C@H](NC(=O)[C@H](CCC(=O)O)NC(=O)[C@H](CCC(=O)O)NC(=O)[C@@H](NC(=O)[C@H](CCCCN)NC(=O)[C@H](CCCCN)NC(=O)[C@H](CCC(N)=O)NC(=O)[C@H](CC(C)C)NC(=O)[C@@H](N)[C@@H](C)O)[C@@H](C)CC)C(=O)N[C@@H](C)C(=O)N[C@@H](C)C(=O)N[C@@H](CCCCN)C(=O)N[C@@H](Cc1ccc(O)cc1)C(=O)N[C@@H](CCCCN)C(=O)O (H-TLQKKIEEIAAKYK-OH) | Not Active | Not Active |  |
| CC(C)[C@H](NC(=O)[C@H](C)NC(=O)[C@H](C)NC(=O)CNC(=O)[C@H](CC(=O)O)NC(=O)[C@H](Cc1ccc(O)cc1)NC(=O)[C@H](C)NC(=O)[C@H](C)NC(=O)[C@H](CCCCN)NC(=O)[C@H](CCCCN)NC(=O)[C@@H](NC(=O)[C@@H](NC(=O)[C@H](CO)NC(=O)[C@@H](N)Cc1c[nH]cn1)C(C)C)C(C)C)C(=O)N[C@@H](CC(N)=O)C(=O)N[C@@H](CC(N)=O)C(=O)N[C@@H](CC(=O)O)C(=O)N[C@@H](CCC(=O)O)C(=O)O (H-HSVVKKAAYDGAAVNNDE-OH) | Not Active | Not Active |  |
| CSCC[C@H](NC(=O)[C@H](CC(=O)O)NC(=O)[C@H](CCCCN)NC(=O)[C@H](Cc1c[nH]cn1)NC(C)=O)C(=O)N[C@@H](CCC(N)=O)C(=O)N[C@@H](CC(C)C)C(=O)NCC(=O)N[C@@H](CCCN=C(N)N)C(=O)O (Ac-HKDMQLGR-OH) |  |  | Ki [4]: Not Active |
| CC[C@H](C)[C@H](N)C(=O)N[C@@H](CO)C(=O)N[C@@H](Cc1c[nH]cn1)C(=O)N[C@@H](CCCCN)C(=O)N[C@@H](CC(=O)O)C(=O)N[C@@H](CCSC)C(=O)N[C@@H](CCC(N)=O)C(=O)N[C@@H](CC(C)C)C(=O)NCC(=O)N[C@@H](CCCN=C(N)N)C(=O)O [ISHKDMQLGR] (H-ISHKDMQLGR-OH) |  |  | Ki [4]: Not Active |
| CC(C)[C@H](NC(=O)[C@H](CO)NC(=O)[C@H](Cc1c[nH]cn1)NC(=O)[C@@H](N)CCCCN)C(=O)N[C@H](C(=O)N[C@@H](CCCCN)C(=O)N[C@@H](CCCCN)C(=O)O)C(C)C (H-KHSVVKK-OH) | Not Active | Not Active |  |
| CC(C)C[C@H](NC(=O)[C@H](CCC(N)=O)NC(=O)[C@H](CO)NC(=O)[C@H](C)NC(=O)[C@@H](NC(=O)[C@@H](NC(=O)[C@H](C)N)C(C)C)C(C)C)C(=O)N[C@@H](CCCN=C(N)N)C(=O)O (H-AVVASQLR-OH) | Not Active | Not Active |  |
| CC[C@H](C)[C@H](N)C(=O)N[C@@H](CO)C(=O)N[C@@H](Cc1cnc[nH]1)C(=O)N[C@@H](CCCCN)C(=O)N[C@@H](CC(=O)O)C(=O)N[C@@H](CCSC)C(=O)N[C@@H](CCC(N)=O)C(=O)N[C@@H](CC(C)C)C(=O)NCC(=O)N[C@@H](CCCNC(=N)N)C(=O)O [ISHKDMQLGR] (H-ISHKDMQLGR-OH) |  |  | Ki [5]: 300 µM |
| CC[C@H](C)[C@@H]1NC(=O)[C@H](CCC(=O)O)NC(=O)[C@H](CCC(=O)O)NC(=O)[C@@H](NC(=O)[C@H](CCCCN)NC(=O)[C@H](CCCCN)NC(=O)[C@H](CCC(N)=O)NC(=O)[C@H](CC(C)C)NC(=O)[C@@H](N)[C@@H](C)O)CSSC[C@@H](C(=O)N[C@@H](Cc2ccc(O)cc2)C(=O)N[C@@H](CC(=O)O)C(=O)NCC(=O)N[C@@H](C)C(=O)O)NC(=O)[C@H](C)NC(=O)[C@H](CCCCN)NC(=O)[C@H](CCCCN)NC(=O)[C@H](C(C)C)NC(=O)[C@H](C(C)C)NC(=O)[C@H](CO)NC(=O)[C@H](Cc2c[nH]cn2)NC(=O)[C@H](CCCCN)NC(=O)[C@H](Cc2ccc(O)cc2)NC(=O)[C@H](CCCCN)NC(=O)[C@H](C)NC(=O)[C@H](C)NC1=O (H-TLQKKCEEIAAKYKHSVVKKACYDGA-OH; disulfide 6-22) | Not Active | Not Active |  |
| CC(=O)NCSC[C@H](NC(=O)[C@H](C)NC(=O)[C@H](CCCCN)NC(=O)[C@H](CCCCN)NC(=O)[C@@H](NC(=O)[C@@H](NC(=O)[C@@H](N)CO)C(C)C)C(C)C)C(=O)N[C@@H](Cc1ccc(O)cc1)C(=O)N[C@@H](CC(=O)O)C(=O)NCC(=O)N[C@@H](C)C(=O)O (H-SVVKKAC(Acm)YDGA-OH) | Not Active | Not Active |  |
| CC[C@H](C)[C@H](NC(=O)[C@H](CC(N)=O)NC(=O)[C@H](C)NC(=O)[C@H](CCCNC(=N)N)NC(=O)[C@H](CC(C)C)NC(=O)[C@H](CCC(N)=O)NC(=O)[C@H](CO)NC(=O)[C@H](C)NC(=O)[C@@H](NC(=O)[C@@H](NC(=O)[C@H](CCSC)NC(C)=O)C(C)C)C(C)C)C(=O)N[C@@H](CO)C(=O)N[C@@H](Cc1cnc[nH]1)C(=O)N[C@@H](CCCCN)C(=O)N[C@@H](CC(=O)O)C(=O)N[C@@H](CCSC)C(=O)N[C@@H](CCC(N)=O)C(=O)N[C@@H](CC(C)C)C(=O)NCC(=O)N[C@@H](CCCNC(=N)N)C(=O)O (Ac-MVVASQLRANISHKDMQLGR-OH) |  |  | Ki [2]: 50 µM |
| CSCC[C@H](NC(=O)[C@H](CC(=O)O)NC(=O)[C@H](CCCCN)NC(=O)[C@H](Cc1cnc[nH]1)NC(C)=O)C(=O)N[C@@H](CCC(N)=O)C(=O)N[C@@H](CC(C)C)C(=O)NCC(=O)N[C@@H](CCCNC(=N)N)C(=O)O (Ac-HKDMQLGR-OH) |  |  | Ki [5]: 150 µM |
| CC(C)[C@@H]1NC(=O)[C@H](CO)NC(=O)[C@H](Cc2c[nH]cn2)NC(=O)[C@H](CCCCN)NC(=O)[C@H](Cc2ccc(O)cc2)NC(=O)[C@H](CCCCN)NC(=O)[C@H](C)NC(=O)[C@@H](N)CSSC[C@@H](C(=O)O)NC(=O)[C@H](C(C)C)NC1=O (H-CAKYKHSVVC-OH; disulfide 1-10) | Not Active | Not Active |  |
| CC[C@H](C)[C@H](NC(=O)[C@H](CCCNC(=N)N)NC(=O)[C@H](C)NC(=O)[C@H](C)NC(=O)[C@H](CCCNC(=N)N)NC(=O)[C@H](CCC(N)=O)NC(=O)[C@H](CCC(=O)O)NC(=O)[C@H](CSCNC(C)=O)NC(=O)[C@@H](NC(C)=O)[C@@H](C)O)C(=O)N[C@@H](CO)C(=O)N[C@@H](CC(C)C)C(=O)O (Ac-TC(Acm)EQRAARISL-OH) | Not Active | Not Active |  |
| CSCC[C@H](NC(=O)[C@H](CC(=O)O)NC(=O)[C@H](CCCCN)NC(=O)[C@@H](N)Cc1c[nH]cn1)C(=O)N[C@@H](CCC(N)=O)C(=O)N[C@@H](CC(C)C)C(=O)NCC(=O)N[C@@H](CCCN=C(N)N)C(=O)O (H-HKDMQLGR-OH) |  |  | Ki [4]: Not Active; Ki [5]: 300 µM |
| CC[C@H](C)[C@H](NC(=O)[C@H](CCCN=C(N)N)NC(=O)[C@H](C)NC(=O)[C@@H](N)CSCNC(C)=O)C(=O)N[C@@H](CO)C(=O)N[C@@H](CC(C)C)C(=O)NCC(=O)N1CCC[C@H]1C(=O)N[C@@H](CCCN=C(N)N)C(=O)N[C@@H](CCSC)C(=O)N[C@@H](CSCNC(C)=O)C(=O)N[C@@H](CCCCN)C(=O)O (H-C(Acm)ARISLGPRMC(Acm)K-OH) | Not Active | Not Active |  |
